From ChEMBL document CHEMBL1759995, “Potential CRF1R PET imaging agents: N-fluoroalkyl-8-(6-methoxy-2-methylpyridin-3-yl)-2,7-dimethyl-N-alkylpyrazolo[1,5-a][1,3,5]triazin-4-amines” (Bioorg Med Chem Lett, 2011)

Columns and labels:
[1] = target: T1, Corticotropin-releasing factor receptor 1 (Rattus norvegicus, UniProt P35353); assay: Displacement of [125I]-o-CRF from CRF1 receptor in rat frontal cortex by rapid filtration technique; format: tissue-based
T1 sequence (P35353 whole entry): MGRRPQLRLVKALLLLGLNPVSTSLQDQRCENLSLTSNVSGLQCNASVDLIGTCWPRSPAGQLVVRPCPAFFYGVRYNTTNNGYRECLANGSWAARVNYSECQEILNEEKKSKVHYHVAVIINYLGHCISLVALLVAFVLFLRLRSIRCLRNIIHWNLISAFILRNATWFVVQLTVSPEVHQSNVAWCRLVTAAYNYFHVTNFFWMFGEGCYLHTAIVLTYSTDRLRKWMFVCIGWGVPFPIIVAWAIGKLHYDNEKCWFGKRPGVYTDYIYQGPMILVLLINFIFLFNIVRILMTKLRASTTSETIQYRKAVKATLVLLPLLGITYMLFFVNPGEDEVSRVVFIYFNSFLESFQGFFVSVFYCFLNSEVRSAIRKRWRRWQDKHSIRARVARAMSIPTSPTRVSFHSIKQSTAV
Method in brief: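 Frozen rat frontal cortex homogenized in 50 mM HEPES (pH 7.0 at 23 °C) with MgCl2, EGTA, protease inhibitors, 0.005% Triton X-100, bacitracin and 0.1% ovalbumin; pellet washed twice by centrifugation at 32,000 g. Membranes (25 µg/well) incubated with 150 pM 125I-o-CRF and compounds 2 h at 21 °C. Bound ligand captured on PEI-treated GF/B filters, washed with ice-cold PBS/0.01% Triton. IC50 from inhibition of specific binding.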

[2] = Lipophilicity, log D of the compound in octanol-phosphate buffer at pH 7.4 by Shake flask method; format: physicochemical
Method in brief: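 Shake-flask partitioning between 25 mM phosphate buffer (pH 7.4) and octanol, both pre-saturated by mixing and standing overnight. A 1.0 mg sample dissolved in 1 mL octanol and added to 50 mL octanol-saturated buffer.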

IC50 [1] [nM] | logD [2] | Compound
35 | 3.4 | COCCN(CCCF)c1nc(C)nc2c(-c3ccc(OC)nc3)c(C)nn12
> 10000 | 1.8 | COCCN(CCCF)c1nc(C)nc2c(-c3cnc(OC)nc3OC)c(C)nn12
6.5 | 3.5 | COc1ccc(-c2c(C)nn3c(N(CCC#N)CCCF)nc(C)nc23)c(C)n1
1.6 | 4.8 | CCN(CCCF)c1nc(C)nc2c(-c3ccc(OC)nc3C)c(C)nn12
390 | 3.2 | COCCN(CCCF)c1nc(C)nc2c(-c3cnc(OC)nc3)c(C)nn12
5.8 | 4.5 | CCN(CCF)c1nc(C)nc2c(-c3ccc(OC)nc3C)c(C)nn12
1.9 | 4.1 | COCCN(CCCF)c1nc(C)nc2c(-c3ccc(OC)nc3C)c(C)nn12
5.5 | 4.6 | COCCN(CCF)c1nc(C)nc2c(-c3ccc(OC)nc3C)c(C)nn12
